# Results taken from ChEMBL document CHEMBL1933033, “Cytotoxic withanolide constituents of Physalis longifolia” (J Nat Prod, 2011).
# How the values were obtained:
# B16-F10 = test: Cytotoxicity against mouse B16F10 cells after 72 hrs by MTS assay; assay type: functional, cell-based; settings: B16-F10, 72 h
# In short: (§1)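 MTS viability assay on HNSCC (JMAR, MDA-1986), melanoma (B16F10, SKMEL-28) and normal fetal fibroblast (MRC-5) cells. Pure compounds tested at ten concentrations from 50 nM to 20 μM. IC50 values derived from the concentration series.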
# SK-MEL-28 = test: Cytotoxicity against human SK-MEL-28 cells after 72 hrs by MTS assay; assay type: functional, cell-based; settings: SK-MEL-28, 72 h; in short: as §1
# [1] = Cytotoxicity against human JMAR cells after 72 hrs by MTS assay; assay type: functional, cell-based; in short: as §1
# [2] = Cytotoxicity against human MDA1986 cells after 72 hrs by MTS assay; assay type: functional, cell-based; settings: MDA1986, 72 h; in short: as §1
# [3] = Cytotoxicity against human […] cells after 72 hrs by MTS assay; assay type: cell-based; in short: as §1
structure (smiles),measurement,setting,value
CC1=C(CO[C@@H]2O[C@H](CO)[C@@H](O)[C@H](O)[C@H]2O)C[C@H]([C@@H](C)[C@H]2CC[C@H]3[C@@H]4CC(=O)C5=C(CC[C@@H](O)C5)[C@H]4CC[C@]23C)OC1=O [WITHALONGOLIDE N],IC50,B16-F10,> 10 µM
same,IC50,SK-MEL-28,> 10 µM
same,IC50,[1],> 10 µM
same,IC50,[2],> 10 µM
same,IC50,[3],> 10 µM
CO[C@H]1CC(=O)[C@]2(C)[C@@H]3[C@@H](C[C@H]4O[C@]42[C@H]1O)[C@@H]1CC[C@H]([C@H](C)[C@H]2CC(C)=C(CO)C(=O)O2)[C@@]1(C)C[C@@H]3O [WITHALONGOLIDE E],IC50,B16-F10,5.6 µM
same,IC50,SK-MEL-28,> 10 µM
same,IC50,[1],> 10 µM
same,IC50,[2],8.3 µM
same,IC50,[3],7.3 µM
CC1=C(CO[C@@H]2O[C@H](CO)[C@@H](O)[C@H](O)[C@H]2O)C[C@H]([C@@H](C)[C@H]2CC[C@H]3[C@@H]4C[C@H](O)c5cccc(O)c5[C@H]4CC[C@]23C)OC1=O [WITHALONGOLIDESAPONIN],IC50,B16-F10,> 10 µM
same,IC50,SK-MEL-28,> 10 µM
same,IC50,[1],> 10 µM
same,IC50,[2],> 10 µM
same,IC50,[3],> 10 µM
CC1=C(CO[C@@H]2O[C@H](CO)[C@@H](O)[C@H](O)[C@H]2O)C[C@H]([C@@H](C)[C@H]2CC[C@H]3[C@@H]4CCC5=C(C(=O)C[C@H](O)C5)[C@H]4CC[C@]23C)OC1=O [WITHALONGOLIDE M],IC50,B16-F10,> 10 µM
same,IC50,SK-MEL-28,> 10 µM
same,IC50,[1],> 10 µM
same,IC50,[2],> 10 µM
same,IC50,[3],> 10 µM
CC(=O)OC[C@]12C(=O)C=C[C@H](OC(C)=O)[C@]13O[C@@H]3C[C@H]1[C@@H]3CC[C@H]([C@H](C)[C@H]4CC(C)=C(C)C(=O)O4)[C@@]3(C)CC[C@@H]12,IC50,B16-F10,0.13 µM
same,IC50,SK-MEL-28,0.27 µM
same,IC50,[1],0.24 µM
same,IC50,[2],0.11 µM
same,IC50,[3],0.51 µM
CC(=O)OC[C@]12C(=O)C=C[C@H](O)[C@]13O[C@@H]3C[C@H]1[C@@H]3CC[C@H]([C@H](C)[C@H]4CC(C)=C(C)C(=O)O4)[C@@]3(C)CC[C@@H]12,IC50,B16-F10,0.19 µM
same,IC50,SK-MEL-28,0.64 µM
same,IC50,[1],0.12 µM
same,IC50,[2],0.49 µM
same,IC50,[3],0.16 µM
CC1=C(CO[C@@H]2O[C@H](CO)[C@@H](O)[C@H](O)[C@H]2O)C[C@H]([C@@H](C)[C@H]2CC[C@H]3[C@@H]4CC=C5C[C@@H](O)C[C@H](O)[C@]5(CO)[C@H]4CC[C@]23C)OC1=O [WITHALONGOLIDE J],IC50,B16-F10,> 10 µM
same,IC50,SK-MEL-28,> 10 µM
same,IC50,[1],> 10 µM
same,IC50,[2],> 10 µM
same,IC50,[3],> 10 µM
CC(=O)OCC1=C(C)C[C@H]([C@@H](C)[C@H]2CC[C@H]3[C@@H]4C[C@H]5O[C@]56[C@@H](OC(C)=O)C=CC(=O)[C@]6(COC(C)=O)[C@H]4CC[C@]23C)OC1=O,IC50,B16-F10,0.067 µM
same,IC50,SK-MEL-28,0.54 µM
same,IC50,[1],0.16 µM
same,IC50,[2],0.91 µM
same,IC50,[3],0.58 µM
CC1=C(CO[C@@H]2O[C@H](CO)[C@@H](O[C@@H]3O[C@@H](C)[C@H](O)[C@@H](O)[C@H]3O)[C@H](O)[C@H]2O)C(=O)O[C@@H]([C@@H](C)[C@H]2CC[C@H]3[C@@H]4C[C@H]5O[C@]56[C@@H](O)C=CC(=O)[C@]6(C)[C@H]4CC[C@]23C)C1 [WITHALONGOLIDE H],IC50,B16-F10,> 10 µM
same,IC50,SK-MEL-28,> 10 µM
same,IC50,[1],8.2 µM
same,IC50,[2],8.1 µM
same,IC50,[3],8.7 µM
CC1=C(CO)C(=O)O[C@@H]([C@@H](C)[C@H]2CC[C@H]3[C@@H]4C[C@H]5O[C@]56[C@@H](O)C=CC(=O)[C@]6(CO)[C@H]4CC[C@]23C)C1,IC50,B16-F10,> 10 µM
same,IC50,SK-MEL-28,5.1 µM
same,IC50,[1],5.3 µM
same,IC50,[2],3.3 µM
same,IC50,[3],> 10 µM
CC1=C(CO)C(=O)O[C@@H]([C@@H](C)[C@H]2CC[C@H]3[C@@H]4C[C@H]5O[C@]56[C@@H](O)[C@@H](O)CC(=O)[C@]6(C)[C@H]4CC[C@]23C)C1 [VISCOSALACTONE B],IC50,B16-F10,> 10 µM
same,IC50,SK-MEL-28,> 10 µM
same,IC50,[1],> 10 µM
same,IC50,[2],> 10 µM
same,IC50,[3],> 10 µM
CC1=C(CO)C(=O)O[C@@H]([C@@H](C)[C@H]2CC[C@H]3[C@@H]4C[C@H]5O[C@]56[C@@H](O)[C@@H](OS(=O)(=O)O)CC(=O)[C@]6(CO)[C@H]4CC[C@]23C)C1 [WITHALONGOLIDE G],IC50,B16-F10,1.3 µM
same,IC50,SK-MEL-28,4.8 µM
same,IC50,[1],2.3 µM
same,IC50,[2],2 µM
same,IC50,[3],3.3 µM
CC1=C(CO)C(=O)O[C@@H]([C@@H](C)[C@H]2CC[C@H]3[C@@H]4CC=C5C=CC(=O)[C@]5(C)[C@H]4CC[C@]23C)C1 [WITHALONGOLIDE F],IC50,B16-F10,> 10 µM
same,IC50,SK-MEL-28,> 10 µM
same,IC50,[1],> 10 µM
same,IC50,[2],> 10 µM
same,IC50,[3],> 10 µM
CC1=C(CO)C(=O)O[C@@H]([C@@H](C)[C@H]2CC[C@H]3[C@@H]4C[C@H]5O[C@]56[C@@H](O)C=CC(=O)[C@]6(C)[C@H]4CC[C@]23C)C1 [WITHAFERIN A],IC50,B16-F10,0.29 µM
same,IC50,SK-MEL-28,4 µM
same,IC50,[1],2 µM
same,IC50,[2],0.8 µM
same,IC50,[3],0.2 µM
CC1=C(CO)C(=O)O[C@@H]([C@@H](C)[C@H]2CC[C@H]3[C@@H]4C[C@H]5O[C@]56[C@@H](O)CCC(=O)[C@]6(C)[C@H]4CC[C@]23C)C1,IC50,B16-F10,> 10 µM
same,IC50,SK-MEL-28,> 10 µM
same,IC50,[1],> 10 µM
same,IC50,[2],> 10 µM
same,IC50,[3],> 10 µM
CC1=C(CO[C@@H]2O[C@H](CO)[C@@H](O)[C@H](O)[C@H]2O)C[C@H]([C@@H](C)[C@H]2CC[C@H]3[C@@H]4C[C@H](O)C5=C(C(=O)C[C@H](O)C5)[C@H]4CC[C@]23C)OC1=O [WITHALONGOLIDE L],IC50,B16-F10,> 10 µM
same,IC50,SK-MEL-28,> 10 µM
same,IC50,[1],> 10 µM
same,IC50,[2],> 10 µM
same,IC50,[3],> 10 µM
CO[C@H]1CC(=O)[C@]2(C)[C@H]3CC[C@]4(C)[C@@H]([C@H](C)[C@H]5CC(C)=C(CO)C(=O)O5)CC[C@H]4[C@@H]3C[C@H]3O[C@]32[C@H]1O,IC50,B16-F10,> 10 µM
same,IC50,SK-MEL-28,> 10 µM
same,IC50,[1],> 10 µM
same,IC50,[2],> 10 µM
same,IC50,[3],> 10 µM
CC1=C(C)C(=O)O[C@@H]([C@@H](C)[C@H]2CC[C@H]3[C@@H]4C[C@H]5O[C@]56[C@@H](O)C=CC(=O)[C@]6(CO)[C@H]4CC[C@]23C)C1 [WITHALONGOLIDE B],IC50,B16-F10,0.2 µM
same,IC50,SK-MEL-28,3.9 µM
same,IC50,[1],0.17 µM
same,IC50,[2],1.3 µM
same,IC50,[3],0.4 µM
CC1=C(CO)C(=O)O[C@@H]([C@@H](C)[C@H]2CC[C@H]3[C@@H]4C[C@@H]5O[C@@H]6CC(=O)[C@](C)([C@H]4CC[C@]23C)[C@@]5(O)[C@H]6O)C1,IC50,B16-F10,> 10 µM
same,IC50,SK-MEL-28,> 10 µM
same,IC50,[1],> 10 µM
same,IC50,[2],> 10 µM
same,IC50,[3],> 10 µM
CC1=C(CO[C@@H]2O[C@H](CO)[C@@H](O)[C@H](O)[C@H]2O)C(=O)O[C@@H]([C@@H](C)[C@H]2CC[C@H]3[C@@H]4C[C@H]5O[C@]56[C@@H](O)C=CC(=O)[C@]6(C)[C@H]4CC[C@]23C)C1 [SITOINDOSIDE IX],IC50,B16-F10,3.7 µM
same,IC50,SK-MEL-28,8.3 µM
same,IC50,[1],4.2 µM
same,IC50,[2],> 10 µM
same,IC50,[3],5.2 µM
CC1=C(CO)C(=O)O[C@@H]([C@@H](C)[C@H]2CC[C@H]3[C@@H]4C[C@H]5O[C@]56[C@@H](O)C=CC(=O)[C@]6(CO)[C@H]4[C@@H](O)C[C@]23C)C1,IC50,B16-F10,0.49 µM
same,IC50,SK-MEL-28,3 µM
same,IC50,[1],0.77 µM
same,IC50,[2],2.6 µM
same,IC50,[3],3.6 µM
CC(=O)OCC1=C(C)C[C@H]([C@@H](C)[C@H]2CC[C@H]3[C@@H]4C[C@H]5O[C@]56[C@@H](OC(C)=O)C=CC(=O)[C@]6(CO)[C@H]4CC[C@]23C)OC1=O,IC50,B16-F10,0.098 µM
same,IC50,SK-MEL-28,0.81 µM
same,IC50,[1],0.14 µM
same,IC50,[2],2.2 µM
same,IC50,[3],0.41 µM
CC1=C(CO)C(=O)O[C@@H]([C@@H](C)[C@H]2CC[C@H]3[C@@H]4C[C@H]5O[C@]56[C@@H](O)[C@@H](OS(=O)(=O)O)CC(=O)[C@]6(C)[C@H]4CC[C@]23C)C1,IC50,B16-F10,0.18 µM
same,IC50,SK-MEL-28,5.1 µM
same,IC50,[1],0.48 µM
same,IC50,[2],0.27 µM
same,IC50,[3],1.4 µM
CO[C@H]1CC(=O)[C@]2(CO)[C@H]3CC[C@]4(C)[C@@H]([C@H](C)[C@H]5CC(C)=C(CO)C(=O)O5)CC[C@H]4[C@@H]3C[C@H]3O[C@]32[C@H]1O [WITHALONGOLIDE D],IC50,B16-F10,3.2 µM
same,IC50,SK-MEL-28,9.3 µM
same,IC50,[1],4.7 µM
same,IC50,[2],> 10 µM
same,IC50,[3],6.5 µM
CC1=C(CO)C(=O)O[C@@H]([C@@H](C)[C@H]2CC[C@H]3[C@@H]4CC=C5C[C@@H](O[C@@H]6O[C@H](CO)[C@@H](O)[C@H](O)[C@H]6O)CC(=O)[C@]5(CO)[C@H]4CC[C@]23C)C1 [WITHALONGOLIDE I],IC50,B16-F10,> 10 µM
same,IC50,SK-MEL-28,> 10 µM
same,IC50,[1],> 10 µM
same,IC50,[2],> 10 µM
same,IC50,[3],> 10 µM
